Assay results taken from ChEMBL document CHEMBL1134623, “Design and synthesis of a series of (2R)-N(4)-hydroxy-2-(3-hydroxybenzyl)-N(1)- [(1S,2R)-2-hydroxy-2,3-dihydro-1H-inden-1-yl]butanediamide derivatives as potent, selective, and orally bioavailable aggrecanase inhibitors” (J Med Chem, 2001).
pIC50, pKi: −log10 of the molar value.

Experiments:
[1] = biological target: 72 kDa type IV collagenase (Homo sapiens, UniProt P08253); test: Inhibition of matrix metalloprotease-2
Interstitial collagenase = biological target: T1, Interstitial collagenase (Homo sapiens, UniProt P03956); test: Inhibition of matrix metalloprotease-1
T1 sequence (P03956 whole entry): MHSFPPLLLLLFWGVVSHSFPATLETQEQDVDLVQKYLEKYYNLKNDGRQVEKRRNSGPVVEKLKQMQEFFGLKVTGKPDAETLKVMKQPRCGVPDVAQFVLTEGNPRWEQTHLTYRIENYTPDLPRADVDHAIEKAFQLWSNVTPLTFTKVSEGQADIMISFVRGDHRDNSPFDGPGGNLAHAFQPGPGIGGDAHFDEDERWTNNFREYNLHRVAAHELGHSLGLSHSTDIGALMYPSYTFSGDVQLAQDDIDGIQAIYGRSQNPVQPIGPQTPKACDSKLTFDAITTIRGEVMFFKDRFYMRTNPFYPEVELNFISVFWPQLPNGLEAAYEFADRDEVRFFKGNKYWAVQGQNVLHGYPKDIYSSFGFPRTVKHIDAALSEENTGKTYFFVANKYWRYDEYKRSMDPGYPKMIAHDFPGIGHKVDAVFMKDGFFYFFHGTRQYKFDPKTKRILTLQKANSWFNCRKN

[2] = Inhibition of aggrecanase; set-up: species or system Homo sapiens
Method in brief: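 Enzyme was a partially purified preparation from IL-1-stimulated bovine nasal cartilage. No amino acid sequence was available for it when screening began.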

Neutrophil collagenase = Neutrophil collagenase (Homo sapiens, UniProt P22894); test: Inhibition of matrix metalloprotease-8
Neutrophil collagenase, sequence (P22894 whole entry): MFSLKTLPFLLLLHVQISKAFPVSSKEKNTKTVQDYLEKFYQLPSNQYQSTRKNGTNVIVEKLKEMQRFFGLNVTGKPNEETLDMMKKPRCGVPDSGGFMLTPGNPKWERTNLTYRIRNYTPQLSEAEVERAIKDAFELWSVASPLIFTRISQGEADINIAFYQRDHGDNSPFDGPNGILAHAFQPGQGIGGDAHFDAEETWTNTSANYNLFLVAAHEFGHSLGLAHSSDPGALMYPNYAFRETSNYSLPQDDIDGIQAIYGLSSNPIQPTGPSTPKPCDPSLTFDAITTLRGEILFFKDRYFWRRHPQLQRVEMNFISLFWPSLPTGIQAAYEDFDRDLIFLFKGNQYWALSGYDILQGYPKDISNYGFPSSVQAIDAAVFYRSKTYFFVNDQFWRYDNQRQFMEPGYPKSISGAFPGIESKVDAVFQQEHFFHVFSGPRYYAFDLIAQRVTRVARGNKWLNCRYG

[3] = biological target: Matrix metalloproteinase-9 (Homo sapiens, UniProt P14780); test: Inhibition of human matrix metalloprotease-9
Matrix metalloproteinase-9, sequence (P14780 whole entry): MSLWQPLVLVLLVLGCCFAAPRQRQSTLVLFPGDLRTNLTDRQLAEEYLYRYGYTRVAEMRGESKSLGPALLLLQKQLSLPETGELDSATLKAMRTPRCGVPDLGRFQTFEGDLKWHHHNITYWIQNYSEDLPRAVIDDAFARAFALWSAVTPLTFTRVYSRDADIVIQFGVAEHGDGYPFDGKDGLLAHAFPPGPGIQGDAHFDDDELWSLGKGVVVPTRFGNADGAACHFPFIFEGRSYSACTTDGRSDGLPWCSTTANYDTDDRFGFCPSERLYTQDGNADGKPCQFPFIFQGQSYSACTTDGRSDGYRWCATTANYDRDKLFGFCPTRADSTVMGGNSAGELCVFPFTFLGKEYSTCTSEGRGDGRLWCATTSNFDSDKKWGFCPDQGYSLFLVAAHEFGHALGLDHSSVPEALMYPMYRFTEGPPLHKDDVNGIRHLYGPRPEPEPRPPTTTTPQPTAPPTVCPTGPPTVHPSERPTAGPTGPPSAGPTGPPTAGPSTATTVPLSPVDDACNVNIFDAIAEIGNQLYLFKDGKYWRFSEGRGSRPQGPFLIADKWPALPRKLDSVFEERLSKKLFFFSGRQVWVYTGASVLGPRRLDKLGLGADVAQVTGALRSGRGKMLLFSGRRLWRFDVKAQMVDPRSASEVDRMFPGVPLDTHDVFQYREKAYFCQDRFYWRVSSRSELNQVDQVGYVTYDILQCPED

72 kDa type IV collagenase, sequence (P08253 whole entry): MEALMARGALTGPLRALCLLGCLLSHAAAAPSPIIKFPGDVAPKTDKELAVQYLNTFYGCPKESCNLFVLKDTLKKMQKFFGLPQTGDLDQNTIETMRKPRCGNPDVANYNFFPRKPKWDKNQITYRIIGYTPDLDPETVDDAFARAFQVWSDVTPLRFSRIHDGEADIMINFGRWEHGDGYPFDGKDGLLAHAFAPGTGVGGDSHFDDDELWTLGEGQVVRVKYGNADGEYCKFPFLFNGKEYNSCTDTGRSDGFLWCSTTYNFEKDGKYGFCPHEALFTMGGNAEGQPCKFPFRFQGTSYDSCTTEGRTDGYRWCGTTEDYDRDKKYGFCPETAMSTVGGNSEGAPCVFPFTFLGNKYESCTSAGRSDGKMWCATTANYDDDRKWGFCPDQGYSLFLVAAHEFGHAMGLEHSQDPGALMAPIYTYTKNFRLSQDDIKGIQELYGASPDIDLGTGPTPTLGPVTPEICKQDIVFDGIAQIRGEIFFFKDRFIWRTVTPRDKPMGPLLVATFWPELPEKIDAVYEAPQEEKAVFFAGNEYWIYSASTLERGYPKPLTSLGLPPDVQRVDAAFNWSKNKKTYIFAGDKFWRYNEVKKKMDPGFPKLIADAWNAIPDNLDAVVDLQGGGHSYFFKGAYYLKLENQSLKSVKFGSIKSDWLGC

Row | pKi [1] | pKi (Interstitial collagenase) | pIC50 [2] | pKi (Neutrophil collagenase) | pKi [3] | Compound
1 | 5.18 | 4.02 | 5.50 | 5.92 | 4.81 | COc1cccc(C[C@H](CC(=O)NO)C(=O)N[C@H]2c3ccccc3C[C@H]2O)c1
2 | 7.28 | 5.93 | 7.79 | 8.04 | 6.69 | COc1ccc(C[C@H](CC(=O)NO)C(=O)N[C@H]2c3ccccc3C[C@H]2O)cc1
3 | 4.46 | 4.30 | 6.10 | 4.40 | 4.66 | O=C(C[C@@H](Cc1ccc2c(c1)OCO2)C(=O)N[C@H]1c2ccccc2C[C@H]1O)NO
4 | 5.81 | 5.96 | 4.88 | 6.52 | 5.38 | CC(C)C[C@H](CC(=O)NO)C(=O)N[C@@H]1c2ccccc2C[C@@H]1O
5 | 5.20 | 4.48 | 7.92 | 6.77 | 5.35 | O=C(NO)[C@@H](NCC1CC1)[C@@H](Cc1cccc(O)c1)C(=O)N[C@H]1c2ccccc2C[C@H]1O
6 | 4.50 | 4.12 | 5.88 | 4.82 | 4.67 | O=C(C[C@@H](Cc1ccc(O)cc1)C(=O)N[C@@H]1CCc2ccccc21)NO
7 | 7.14 | 7.09 | 5.77 | 7.43 | 6.79 | CC(C)C[C@H](CC(=O)NO)C(=O)N[C@H]1c2ccccc2C[C@H]1O
8 | 8.37 | 7.97 | 6.48 | 9.35 | 8.49 | CNC(=O)[C@H](Cc1ccc(OC)cc1)NC(=O)[C@@H](CC(=O)NO)Cc1ccc(O)cc1
9 | 6.39 | 6.02 | 6.74 | 7.15 | 6.78 | O=C(C[C@@H](Cc1ccc(O)cc1)C(=O)N[C@H]1c2ccccc2C[C@H]1O)NO
10 |  |  | 6.43 | 9.15 | > 9.00 | CNC(=O)[C@H](Cc1ccc(OC)cc1)NC(=O)[C@@H](CC(=O)NO)CC(C)C
11 | 5.82 | 4.51 | 7.19 | 5.07 | 5.48 | O=C(C[C@@H](Cc1cccc(O)c1)C(=O)N[C@H]1c2ccccc2C[C@H]1O)NO
